From ChEMBL document CHEMBL1145910, “5,6,7-trisubstituted 4-aminopyrido[2,3-d]pyrimidines as novel inhibitors of adenosine kinase” (J Med Chem, 2003)

Columns and labels:
[1] = target: Adenosine kinase (Homo sapiens, UniProt P55263); experiment: Inhibition of adenosine kinase activity in IMR-32 human neuroblastoma cells; assay type: cell-based
[2] = target: Adenosine kinase (Rattus norvegicus, UniProt Q64640); experiment: Inhibition adenosine kinase activity in rat brain in vitro; assay type: tissue-based
Sequence of Adenosine kinase (Rattus norvegicus, UniProt Q64640) (Q64640 whole entry): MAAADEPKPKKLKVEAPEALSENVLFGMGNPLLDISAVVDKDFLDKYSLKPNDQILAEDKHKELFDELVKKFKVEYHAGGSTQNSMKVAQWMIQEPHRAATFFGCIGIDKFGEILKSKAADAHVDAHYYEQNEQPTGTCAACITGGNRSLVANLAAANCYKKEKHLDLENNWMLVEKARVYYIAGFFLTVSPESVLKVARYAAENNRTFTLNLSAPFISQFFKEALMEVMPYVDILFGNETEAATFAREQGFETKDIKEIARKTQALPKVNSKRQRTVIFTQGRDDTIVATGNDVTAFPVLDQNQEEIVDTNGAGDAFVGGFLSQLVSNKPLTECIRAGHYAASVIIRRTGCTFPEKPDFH

[3] = test system: Rattus norvegicus; experiment: Reduction in formalin induced nociception after 10 umol/kg intraperitoneal administration
[4] = test system: Mus musculus; experiment: Percent maximal protective effect for hotplate analgesia in mice after 30 umol/kg intraperitoneal administration; assay type: functional
How it was run: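 Mice (n = 6-8 per group) tested on 55 °C hotplate 30 min after intraperitoneal dosing. %MPE = (postdrug latency − vehicle latency)/(cutoff latency − vehicle latency) × 100, cutoff 180 s; significance versus vehicle-treated mice at p < 0.05.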

Sequence of Adenosine kinase (Homo sapiens, UniProt P55263) (P55263 whole entry): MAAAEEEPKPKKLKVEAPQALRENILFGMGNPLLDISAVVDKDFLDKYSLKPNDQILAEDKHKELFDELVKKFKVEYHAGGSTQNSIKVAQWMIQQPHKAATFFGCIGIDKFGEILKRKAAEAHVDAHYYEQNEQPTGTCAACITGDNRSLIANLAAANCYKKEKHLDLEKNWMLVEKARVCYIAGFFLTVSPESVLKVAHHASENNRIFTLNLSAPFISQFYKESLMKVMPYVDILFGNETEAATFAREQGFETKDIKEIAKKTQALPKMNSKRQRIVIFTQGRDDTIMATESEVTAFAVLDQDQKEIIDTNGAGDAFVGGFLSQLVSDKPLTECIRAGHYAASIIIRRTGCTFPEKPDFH

| Compound | IC50 [1] [nM] | IC50 [2] [nM] | Max protective effect [3] [%] | Max protective effect [4] [%] |
| --- | --- | --- | --- | --- |
| COc1ccc(-c2c(-c3cccs3)nc3ncnc(N)c3c2-c2cc(Br)cs2)cc1OC | 25 | 0.43 | – | – |
| CN(C)c1ccc(-c2nc3ncnc(N)c3c(-c3cccc(Cl)c3)c2-c2ccccc2)cn1 | 130 | 5 | 39 | 56 |
| CN(C)c1ccc(-c2nc3ncnc(N)c3c(-c3ccccc3)c2-c2ccccc2)cn1 | 53 | 3.2 | 38 | 50 |
| CC(C)c1ccc(-c2c(-c3ccc(N(C)C)cc3)nc3ncnc(N)c3c2-c2ccc(C(C)C)cc2)cc1 | > 1000 | 6.7 | – | – |
| Nc1ncnc2nc(-c3ccc(N4CCOCC4)nc3)c(-c3ccccc3)c(-c3cccc(Br)c3)c12 | 155 | 4 | – | – |
| COc1ccc(-c2c(-c3ccc(N(C)C)cc3)nc3ncnc(N)c3c2-c2cccc(Br)c2)cc1OC | 350 | 3.1 | – | – |
| Cc1ccc(-c2c(-c3cccs3)nc3ncnc(N)c3c2-c2ccc(C)c(F)c2)cc1F | 288 | 0.25 | – | – |
| COC(=O)Cc1c(-c2cccs2)nc2ncnc(N)c2c1-c1cccc(Br)c1 | 163 | 3 | – | – |
| Clc1ccc(-c2cnc3c(N4CCOCC4)ncnc3n2)cc1 | 22000 | 410 | – | – |
| Nc1ncnc2nc(-c3ccc(N4CCOCC4)nc3)c(-c3ccc(F)cc3)c(-c3cccc(Br)c3)c12 | 197 | 5 | – | – |
| CN(C)c1ccc(-c2nc3ncnc(N)c3c(-c3cc(Br)cs3)c2C2CC2)cn1 | 625 | 60 | – | – |
| CC(C)c1c(-c2ccc(N3CCOCC3)nc2)nc2ncnc(N)c2c1-c1cccc(Br)c1 | > 1000 | 400 | – | – |
| CN(C)c1ccc(-c2c(-c3ccc(N4CCOCC4)nc3)nc3ncnc(N)c3c2-c2cccc(Cl)c2)cc1 | 130 | 37 | – | – |
| Nc1ncnc2nc(-c3cccs3)c(-c3ccccc3)c(-c3ccccc3)c12 | 49 | 0.55 | – | – |
| Nc1ncnc2nc(-c3ccc(N4CCOCC4)nc3)c(Cc3ccccc3)c(-c3cccc(Br)c3)c12 | 450 | 63 | – | – |
| CN(C)c1ccc(-c2nc3ncnc(N)c3c(-c3ccccc3)c2-c2ccccc2)cc1 | 250 | 16 | – | 77 |
| CN(C)c1ccc(-c2nc3ncnc(N)c3cc2-c2ccccc2)cc1 | 1500 | 350 | – | – |
| CN(C)c1ccc(-c2nc3ncnc(N)c3c(-c3cccc(Br)c3)c2C2CCCCC2)cn1 | > 1000 | 300 | – | – |
| COCCN(C)c1ccc(-c2nc3ncnc(N)c3c(-c3cc(Br)cs3)c2-c2ccc(OC)c(OC)c2)cc1 | 367 | 0.98 | – | – |
| CCCCCc1c(-c2ccc(N(C)C)nc2)nc2ncnc(N)c2c1-c1cccc(Br)c1 | 625 | 55 | – | – |
